From ChEMBL document CHEMBL1122699, “A reappraisal of the effect upon thymidine kinase of thymidine derivatives carrying large groups at the 5'-position” (J Med Chem, 1984) come the findings set out here.

The structures appear in SMILES notation.

In test [1] the test system is L1210. Description: The compound was tested for inhibition of thymidine kinase using […] at concentration 125 uM in L1210 cells. It is filed as cell-based. The method in brief: (§1)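 Enzyme: L1210 ascites cell sonicate (50 mM Tris-HCl pH 7.8, 150 mM KCl), 100000g supernatant precipitated at 30% ammonium sulfate saturation. Reaction mix: 5 µM [3H]TdR, 2 mM ATP, 1 mM MgCl2, 10% Me2SO, 45 mM Tris pH 7.8, compound added in Me2SO. Run 10 min at 37 °C, stopped by boiling. [3H]TMP captured on PEI-cellulose, eluted with HCl, counted. % inhibition given as mean ± SE of n determinations.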

Test [2] in a line: Thymidine kinase activity was measured by nonradiochemical assay method + TdR (percentage of the control rate measured in the presence of 5 uM Tdr). The method in brief:
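Conditions match the radiochemical assay, but with 5 µM unlabeled TdR: 10 min at 37 °C, stopped by 20-fold dilution in ice-cold water. Nucleotides separated from nucleosides, freeze-dried, dephosphorylated overnight with alkaline phosphatase, then quantified as nucleosides by C18 HPLC (A254/A280). Expressed as % of the control rate with 5 µM TdR, mean of ≥2 experiments.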

A short description of test [3]: Thymidine kinase activity was measured by radio chemical assay method. The method in brief:
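Same L1210 ammonium sulfate enzyme fraction and mix: 5 µM [3H]TdR, 2 mM ATP, 1 mM MgCl2, 10% Me2SO, 45 mM Tris-HCl pH 7.8, 37 °C. Stopped by boiling. [3H]TMP bound to PEI-cellulose squares and counted. Run in parallel with the HPLC assay. Activity given as % of the control rate, mean of at least two experiments.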

The subject of test [4] is L1210. Description: The compound was tested for inhibition of thymidine kinase using […] at concentration 50 uM in L1210 cells. It is filed as cell-based. The gist of the method: as §1
Test [5] in a line: Thymidine kinase activity was measured by nonradiochemical assay method - TdR (percentage of the control rate measured in the presence of 5 µM TdR).
For test [6], the system named is L1210. Description: The compound was tested for inhibition of thymidine kinase using […] at concentration 250 uM in L1210 cells. It counts as cell-based. The gist of the method:
as §1

Test [7] deals with L1210. Description: The compound was tested for inhibition of thymidine kinase using […] at concentration 200 uM in L1210 cells. It is filed as cell-based. The gist of the method:
as §1

As usually defined, the inhibition is the relative decrease from the control value, in per cent. The low end stands for a response near the control, the high end for a response far below the control. Turning to `Cc1cn(C2CC(O)C(CNC(=O)COc3ccc(OCc4ccc([N+](=O)[O-])cc4)cc3)O2)c(=O)[nH]c1=O` (stereo not given), the inhibition in the test on L1210 [1] was 1%.
Turning to `Cc1cn([C@H]2C[C@H](O)[C@@H](CN)O2)c(=O)[nH]c1=O`, the Activity came out at 27 in test [2], 26 in test [3] and 0 in test [5]. For the same compound, in the test on L1210 [4], the inhibition amounted to 76%.
Turning to `Cc1cn(C2CC(O)C(CNC(=O)COc3ccc(OCc4ccccc4)cc3)O2)c(=O)[nH]c1=O` (stereo not given), the inhibition in the test with L1210 [1] turned out to be 0%.
In the case of `Cc1cn([C@H]2C[C@H](O)[C@@H](COC(=O)COc3ccc(OCc4ccccc4)cc3)O2)c(=O)[nH]c1=O`, the Activity was determined as 152 in test [2], 65 in test [3] and 118 in test [5]. This compound also registered an inhibition in the test on L1210 [6] of 33%.
As for `Cc1cn([C@H]2C[C@H](O)[C@@H](COC(=O)COc3ccc(OCc4ccc([N+](=O)[O-])cc4)cc3)O2)c(=O)[nH]c1=O`, the Activity came out at 144 in test [2], 62 in test [3] and 110 in test [5]. This compound yielded an inhibition in the test with L1210 [7] of 35%.
With `Cc1cn([C@H]2C[C@H](O)[C@@H](COCCOc3ccc(OCc4ccccc4)cc3)O2)c(=O)[nH]c1=O`, the inhibition in the test with L1210 [7] came to 14%.
